The values that follow come from PMC9768356 (iScience, 2022).

The test system of one data set is Areg. Kind of data set: Areg protein in BMDMs. As to conditions: n = 4 per group. Type of data set: cell-based, mice. In outline: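 BMDMs: bone marrow cells from mouse hind legs, erythrocytes lysed, grown in DMEM with 10% FBS and 10 ng/mL GM-CSF at 37°C and 5% CO2. Non-adherent cells replated after 24 h and cultured 7 days, medium changed every 3 days. Cells were infected with E. coli and harvested at 12 h. Iron-loading agent 100 μM for 20 h or iron chelator 100 μM for 12 h. Lysis in RIPA, BCA protein assay, 20 or 40 μg on 12% SDS-PAGE, PVDF. Anti-Areg 1:1000 with β-actin loading control (1:5000), HRP secondaries 1:5000, ECL detection. Supernatant Areg by ELISA. n = 4 per group.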

The subject of the next data set is YAP. Kind of data set: YAP activation in BMDMs. In kind it is cell-based, mice. As to conditions: E. coli 12 h, n = 4 per group. The procedure, abridged:
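Bone marrow cells from Fpn^flox/flox or Fpn^LysM/LysM mice were erythrocyte-lysed and grown in DMEM/10% FBS with 10 ng/mL GM-CSF. Nonadherent cells were replated after 24 h and cultured 7 days, with medium changed every 3 days. Cells were infected with E. coli (12 h) with DFO (100 μM, 12 h). Lysates were blotted for P-YAP and YAP (1:1000 each) with a β-actin control (1:5000); n = 4.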

For data set [1] the following is noted: cited from earlier work.

`CC(=O)N(O)CCCCCNC(=O)CCC(=O)N(O)CCCCCNC(=O)CCC(=O)N(O)CCCCCN` [DFO, desferrioxamine]: the “protein levels of Areg, Fpn^LysM/LysM BMDMs, DFO” value in the data set on Areg (Fpn^LysM/LysM BMDMs, E. coli 12 h, DFO 100 μM, 12 h) is “decreased YAP activity and the protein levels of Areg”. The “protein levels of Areg, Fpn^flox/flox BMDMs, DFO” value with Areg (Fpn^flox/flox BMDMs, E. coli 12 h, DFO 100 μM, 12 h) is “decreased YAP activity and the protein levels of Areg”. In addition, the “YAP activity, Fpn^LysM/LysM BMDMs, DFO” value in the data set with YAP (Fpn^LysM/LysM BMDMs, DFO 100 μM, 12 h) is recorded as “decreased YAP activity”. Further, the “YAP activity, Fpn^flox/flox BMDMs, DFO” value with YAP (Fpn^flox/flox BMDMs, DFO 100 μM, 12 h) is “decreased YAP activity”.

Take `CC[C@H](C)[C@@H]1NC(=O)[C@@H](NC(=O)[C@@H](NC(=O)[C@@H]2CCCN2C(=O)[C@H](Cc2ccccc2)NC(=O)[C@H](Cc2c[nH]cn2)NC(=O)[C@@H](NC(=O)[C@@H](N)CC(=O)O)[C@@H](C)O)[C@@H](C)CC)CSSC[C@@H](C(=O)N[C@@H](CCCCN)C(=O)N[C@H](C(=O)O)[C@@H](C)O)NC(=O)[C@@H]2CSSC[C@@H]3NC(=O)[C@@H]4CSSC[C@H](NC(=O)[C@H](Cc5ccccc5)NC1=O)C(=O)N[C@@H](CSSC[C@H](NC(=O)[C@H](CCCCN)NC(=O)[C@H](CO)NC(=O)[C@H](CCCNC(=N)N)NC(=O)[C@H](Cc1c[nH]cn1)NC3=O)C(=O)NCC(=O)N[C@@H](CCSC)C(=O)N2)C(=O)NCC(=O)N4` [Hepcidin]: the “prevention of bacterial dissemination” value in data set [1] (by limiting extracellular iron availability) was “prevent bacterial dissemination by limiting extracellular iron availability”. Besides, in data set [1], the pharmacokinetics result is reported as “poor pharmacokinetics”.

Consider ferric ammonium citrate, for which the “production and secretion of Areg, Fpn^flox/flox BMDMs, FAC” value in the data set with Areg (Fpn^flox/flox BMDMs, E. coli 12 h, FAC 100 μM, 20 h) is “promoted the production and secretion of Areg”. Further, in the data set on YAP (Fpn^flox/flox BMDMs, FAC 100 μM, 20 h), the “activation of YAP signaling, Fpn^flox/flox BMDMs, FAC” value is given as “significantly facilitated the activation of YAP signaling”.

Take verteporfin: the “protein levels of macrophage-derived Areg (YAP inhibition)” value in the data set on Areg (BMDMs and supernatant, 12 h after E. coli infection) is given as “dramatically downregulated the protein levels of macrophage-derived Areg”.
